Data published in ChEMBL document CHEMBL3228027, “Synthesis and estrogenic properties of 17-epi-ethynylestradiol and its ether derivatives epimestranol and epiquinestrol” (J Med Chem, 1979).
pIC50: −log10 of the molar value. Calls of active or inactive are those of the source. The calls are words filed in the database; no cut-off is given here.

Key:
Rattus norvegicus [1] = test: Induction of vaginal cornification in ovariectomized mature rat at 5 to 10 mg/kg, po administered with sesame oil by Allen-Doisy method relative to control; type: functional; conditions: dose mg/kg 5-10
In short: (§1)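 Allen-Doisy test in ovariectomized mature rats, 14-59 rats per compound and 4-20 per group. Dose ranges were set from the uterotropic results. A smear counted as positive if it was mainly nucleated or cornified epithelial cells with no leucocytes. Results are given as the dose ranges giving positive smears.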

Rattus norvegicus [2] = test: Antiestrogenic activity in ethynylestradiol-stimulated immature rat assessed as doubling of uterine weight up to 3 mg/kg, po administered for three days by uterotropic assay; type: functional, organism-based; parameters: dose 3 mg/kg
In short: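 Modified Edgren–Calhoun method in immature rats. The test material was given orally for 3 days together with enough ethynylestradiol to double uterine weight, and uterine weight was the end point.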

[3] = Displacement of 17beta-[3H]estradiol from rabbit uterine estrogen receptor after 16 to 18 hrs by liquid scintillation counting; parameters: species or system Oryctolagus cuniculus
In short: (§2)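 Rabbit uterine cytosol, 0.7 μg protein per tube, with 16000 dpm 17β-[3H]estradiol (113 Ci/mmol) in Tris-HCl pH 8.0, 0.001 M EDTA, 0.25 M sucrose. Eight concentrations from 1 × 10^-10 to 1 × 10^-4 M were run in duplicate and incubated 16-18 h at 4 °C. Bound and free were separated with dextran-coated charcoal, bound radioactivity was read by liquid scintillation, and results were compared with standards.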

Oryctolagus cuniculus [4] = species: Oryctolagus cuniculus; test: Displacement of 17beta-[3H]estradiol from rabbit uterine estrogen receptor after 16 to 18 hrs by liquid scintillation counting relative to ethynylestradiol; in short: as §2
Rattus norvegicus [5] = test: Estrogenic activity in immature rat administered orally with sesame oil as three doses by uterotropic assay relative to ethynylestradiol; type: functional
In short: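 Six-point oral assay in immature rats, with three doses of ethynylestradiol standard and three doses of test compound in sesame oil, 9-15 rats per dose group. Dose-response lines were checked for linearity and parallelism. Relative potency and 95% confidence limits were computed, and values are combined from three assays.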

Rattus norvegicus [6] = test: Induction of vaginal cornification in ovariectomized mature rat at 10 to 20 mg/kg, po administered with sesame oil by Allen-Doisy method relative to control; type: functional; conditions: dose mg/kg 10-20; in short: as §1
Oryctolagus cuniculus [7] = species: Oryctolagus cuniculus; test: Displacement of 17beta-[3H]estradiol from rabbit uterine estrogen receptor at 1 x 10^-4 M after 16 to 18 hrs by liquid scintillation counting; in short: as §2
Rattus norvegicus [8] = test: Induction of vaginal cornification in ovariectomized mature rat at 0.005 to 0.010 mg/kg, po administered with sesame oil by Allen-Doisy method relative to control; type: functional; conditions: dose mg/kg 0.005-0.010; in short: as §1
Rattus norvegicus [9] = test: Induction of vaginal cornification in ovariectomized mature rat at 0.025 to 0.1 mg/kg, po administered with sesame oil by Allen-Doisy method relative to control; type: functional; conditions: dose mg/kg 0.025-0.1; in short: as §1
Rattus norvegicus [10] = test: Induction of vaginal cornification in ovariectomized mature rat at 0.25 to 0.5 mg/kg, po administered with sesame oil by Allen-Doisy method relative to control; type: functional; conditions: dose mg/kg 0.25-0.5; in short: as §1

| SMILES | pIC50 [3] | Ratio (Oryctolagus cuniculus [4]) | inhibition (Oryctolagus cuniculus [7]) | Ratio (Rattus norvegicus [5]) | Activity (Rattus norvegicus [9]) [%] | further results |
| --- | --- | --- | --- | --- | --- | --- |
| C#C[C@@]1(O)CC[C@H]2[C@@H]3CCc4cc(OC)ccc4[C@H]3CC[C@@]21C | – | – | inactive | 0.0023 | – | Activity (Rattus norvegicus [6]): 0% |
| C#C[C@]1(O)CC[C@H]2[C@@H]3CCc4cc(OC5CCCC5)ccc4[C@H]3CC[C@@]21C [QUINESTROL] | 5.22 | 4e-05 | – | 1.66 | – | Activity (Rattus norvegicus [8]): 40% |
| C#C[C@@]1(O)CC[C@H]2[C@@H]3CCc4cc(OC5CCCC5)ccc4[C@H]3CC[C@@]21C | – | – | inactive | 0.05 | – | Activity (Rattus norvegicus [10]): 25% |

More lines, main results first:

| pIC50 [3] | Ratio (Oryctolagus cuniculus [4]) | inhibition (Oryctolagus cuniculus [7]) | SMILES | Ratio (Rattus norvegicus [5]) | Activity (Rattus norvegicus [9]) [%] | further results |
| --- | --- | --- | --- | --- | --- | --- |
| 7.82 | 0.016 | – | C#C[C@@]1(O)CC[C@H]2[C@@H]3CCc4cc(O)ccc4[C@H]3CC[C@@]21C | – | – | Activity (Rattus norvegicus [1]): 0%; Activity (Rattus norvegicus [2]): inactive |
| 9.62 | – | – | C#C[C@]1(O)CC[C@H]2[C@@H]3CCc4cc(O)ccc4[C@H]3CC[C@@]21C [ETHINYL ESTRADIOL] | – | 10 | – |
| 6.70 | 0.0012 | – | C#C[C@]1(O)CC[C@H]2[C@@H]3CCc4cc(OC)ccc4[C@H]3CC[C@@]21C [MESTRANOL] | 0.84 | 11 | – |
